For 1 molecule, Activity results are on record in ChEMBL document CHEMBL5390295, “Isolinderalactone Ameliorates the Pathology of Alzheimer's Disease by Inhibiting the JNK Signaling Pathway” (2023).

In assay [1] the test system is PC-12. Nature of the assay: Neuroprotective activity in rat PC12 cells assessed as reversal of Abeta1-42 decreased in Bcl-2 expression level at 10 uM preincubated for 3 hrs followed by Abeta1-42 induction and measured after 24 hrs by Western blot analysis. The assay is classed as functional, cell-based. The following applies: time 27.0 hrs. In short, it runs like this: (§1)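 Aβ1–42 challenge in PC12 cells was 10 μM for 24 h after 3 h pretreatment at 10 μM. SP600125 (1.25 μM) was added 0.5 h before pretreatment where used. Cells were lysed in RIPA and protein measured by BCA. Blotting used PVDF transfer, 5% BSA/TBST block for 2 h, primaries 1:1000 overnight at 4 °C, and HRP secondary for 2 h. Bcl-2/Bax ratio and band intensities were quantified.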
For orientation: Immunoblotting shows a protein as a band on a membrane.

Assay [2] concerns PC-12. Kind of assay: Neuroprotective activity against Abeta1-42 induced rat PC12 cells assessed as increase in cell viability at 10 uM preincubated for 3 hrs followed by Abeta1-42 induction and measured after 24 hrs in the presence of SP600125 by MTT assay. Type of assay: functional, cell-based. The note with it: time 27.0 hrs. The method, boiled down:
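PC12 cells were seeded at 5×10^3/well and pretreated 3 h with test compound (range or 10 μM), with or without SP600125 1.25 μM for 0.5 h beforehand. Cells were then exposed to 10 μM Aβ1–42 oligomers for 24 h. MTT 0.5 mg/mL was added for 3–4 h, formazan dissolved in DMSO, and absorbance read at 570 nm. Viability is given as % of control.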
In general terms: Tetrazolium dyes change colour on reduction, which living cells bring about.

Assay [3] has as its system PC-12. Nature of the assay: Neuroprotective activity against Abeta1-42 induced rat PC12 cells assessed as effect on Bcl2/Bax ratio level at 10 uM preincubated for 3 hrs followed by Abeta1-42 induction and measured after 24 hrs in the presence of SP600125 by Western blot analysis. The assay is classed as functional, cell-based. The note with it: time 27.0 hrs. The method, boiled down: as §1

The subject of assay [4] is PC-12. Kind of assay: Neuroprotective activity against in Abeta1-42 induced rat PC12 cells assessed as effect on cleaved caspase-3 level at 10 uM preincubated for 3 hrs followed by Abeta1-42 induction and measured after 24 hrs in the presence of SP600125 by Western blot analysis. The assay is classed as functional, cell-based. The following applies: time 27.0 hrs. The method, boiled down:
as §1

In assay [5] the test system is Mus musculus. Kind of assay: Anti-alzheimer activity in hippocampus of APP/PS1 dE9 double transgenic mouse model assessed as decrease in MDA level at 1 to 10 mg/kg, ip administered once daily for 30 consecutive days […]. The assay is classed as functional, organism-based. The note with it: dose 1-10 mg/kg, time 30.0 day.
Assay [6] deals with Mus musculus. Nature of the assay: Anti-alzheimer activity against mouse model APP/PS1 dE9 double transgenic mouse model assessed as improvement in average movement speed at 1 to 10 mg/kg, ip administered once daily for 30 consecutive days measured on day 1 by novel object recognition test. The assay is classed as functional, organism-based. The note with it: dose 1-10 mg/kg, time 31.0 day.

Calls of active or inactive are those of the source. No cut-off for these calls is given here.

Take `C=C[C@@]1(C)Cc2occ(C)c2[C@@H]2OC(=O)C(=C)[C@@H]21` [ISOLINDERALACTONE]: the outcome in assay [1], in assay [5] and in assay [6] was Active. Besides, the result in assay [2], in assay [3] and in assay [4] was inactive.
